Measured values gathered from unrelated publications.
Protocols differ between the studies behind these lines.
Observed: cell growth or viability

SMILES | cell line | assay | conditions | measurement | value
CC(C)C[C@@H]1NC(=O)[C@@H](N(C)C(=O)[C@@H](NC(=O)[C@@H]2C[C@@H](F)CN2C(=O)C2(C(F)(F)F)CC(F)(F)C2)C2CC2)CCCCNC(=O)C(C)(C)NC(=O)[C@H](Cc2cc(Cl)nn2-c2ccccc2)N(C)C1=O | NCI-H446 | MTT | 5 days | GI50 | 4400 nM
O=C(NO)c1ccc(CNc2nc3cccc(-c4ccc5c(c4)OCO5)n3n2)cc1 | HOP-92 | SRB | – | GI50 | 700 nM
Cc1cc(C)c(CNC(=O)c2cc(Cl)c3c(c2C)O[C@@](C)([C@H]2CC[C@H](N(C)C)CC2)O3)c(=O)[nH]1 | HT-1376 | ATP luminescence | 18 days | GI50 | 18 nM
CN1CCc2cc(Nc3ncc(C4CC4)c(NCCCNC(=O)C4CCC4)n3)ccc2C1 | K562 | MTT | 72 h | GI50 | > 1000 nM
C=CC(=O)c1cccnc1Nc1cc(C(F)(F)F)ccc1OC | HCT-15 | SRB | 48 h | GI50 | 6960 nM
C=CC[C@@H]1/C=C(\C)C[C@H](C)C[C@H](OC)[C@H]2O[C@@](O)(C(=O)C(=O)N3CCCC[C@H]3C(=O)O[C@H](/C(C)=C/[C@@H]3CC[C@@H](O)[C@H](OC)C3)[C@H](C)[C@@H](O)CC1=O)[C@H](C)C[C@@H]2OC | K562 | MTT | 72 h | GI50 | > 1000 nM
COc1cc2c3c(n(CCCNC(C)C)c(=O)c2cc1OC)-c1nc2c(cc1C3=O)OCO2 | K562 | MTS | 72 h | IC50 | 182 nM
C=CC(=O)NC1CCN(c2ncc3ncnc(Nc4ccc(Oc5ccc6c(c5)ncn6C)c(C)c4)c3n2)CC1 | NCI-H1373 | – | – | EC50 | 137000 nM
C=CS(=O)(=O)Nc1ccc(OC)c(-c2c[nH]c3ncc(-c4cncc(C(=O)N(C)C)c4)cc23)c1 | K562 | MTT | 72 h | GI50 | > 1000 nM
Cc1sc2c(c1C)C(c1ccc(Cl)cc1)=N[C@@H](CC(=O)NCCCCCCCCNC(=O)COc1cccc3c1C(=O)N(C1CCC(=O)NC1=O)C3=O)c1nnc(C)n1-2 (some centres unmarked) | K562 | ATP luminescence | – | IC50 | 343 nM
COc1ccc(C#N)cc1-c1c[nH]c2ncc(-c3cncc(C(=O)N(C)C)c3)cc12 | K562 | MTT | 72 h | GI50 | 330 nM
CCNCCCn1c2c(c3cc(OC)c(OC)cc3c1=O)C(=O)c1cc3c(nc1-2)OCO3 | K562 | MTS | 72 h | IC50 | 158 nM
C=C(F)C(=O)N1CCN(c2nc(OC[C@@H]3CCCN3C)nc3c2CCN(c2cccc4cccc(Cl)c24)C3)C[C@@H]1CC#N | NCI-H1373 | ATP luminescence | 3D culture | IC50 | 5.15 nM
O=C(Nc1ccc(OC(F)(F)Cl)cc1)c1cnc(N2CC[C@@H](O)C2)c(-c2cc[nH]n2)c1 | K562 | MTT | 72 h | GI50 | 0.72 nM
COc1cc2c3c(n(CCCN4CCOCC4)c(=O)c2cc1OC)-c1nc2c(cc1C3=O)OCO2 | K562 | MTS | 72 h | IC50 | 1010 nM
C=CC(=O)c1cccnc1Nc1cc(C(F)(F)F)ccc1OCc1ccccc1 | HCT-15 | SRB | 48 h | GI50 | 19500 nM
CC(C)C[C@@H]1NC(=O)[C@@H](N(C)C(=O)[C@H](CC2CCC2)NC(=O)[C@@H]2C[C@@H](F)CN2C(=O)C2(C(F)(F)F)CC(F)(F)C2)CCCCNC(=O)C2(CC2)NC(=O)[C@H](Cc2cc(Cl)ccc2Cl)N(C)C1=O | NCI-H446 | MTT | 5 days | GI50 | 65 nM
